Source: ChEMBL document CHEMBL3414471 (J Med Chem, 2015)
Calls of active or inactive are those of the source. No cut-off for these calls is given here.

What was measured:
[1] = molecular target: T1, 5-hydroxytryptamine receptor 2B (Homo sapiens, UniProt P41595); test: Agonist activity at human 5-HT2B receptor expressed in HEK293 cells assessed as calcium flux by FLIPR assay; type: functional, cell-based
[2] = molecular target: T1, 5-hydroxytryptamine receptor 2B; test: Agonist activity at human 5-HT2B receptor expressed in HEK293 cells assessed as calcium flux by FLIPR assay relative to 5-HT; type: functional, cell-based
Summary of the method: (§1)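 Flp-In-293 cells stably expressing human 5-HT2A, 5-HT2B or 5-HT2C-INI; grown 24–48 h in DMEM/10% dialyzed FBS, plated on poly-L-Lys at 12000 cells/well in 1% dialyzed FBS for 24 h. Loaded 1 h at 37 °C with calcium dye in HBSS, 20 mM Hepes pH 7.40, 2.5 mM probenecid.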

[3] = molecular target: T2, 5-hydroxytryptamine receptor 2C (Homo sapiens) (UniProt P28335); test: Agonist activity at human 5-HT2C receptor expressed in HEK293 cells assessed as calcium flux by FLIPR assay relative to 5-HT; type: functional, cell-based; summary of the method: as §1
T2 sequence (whole entry): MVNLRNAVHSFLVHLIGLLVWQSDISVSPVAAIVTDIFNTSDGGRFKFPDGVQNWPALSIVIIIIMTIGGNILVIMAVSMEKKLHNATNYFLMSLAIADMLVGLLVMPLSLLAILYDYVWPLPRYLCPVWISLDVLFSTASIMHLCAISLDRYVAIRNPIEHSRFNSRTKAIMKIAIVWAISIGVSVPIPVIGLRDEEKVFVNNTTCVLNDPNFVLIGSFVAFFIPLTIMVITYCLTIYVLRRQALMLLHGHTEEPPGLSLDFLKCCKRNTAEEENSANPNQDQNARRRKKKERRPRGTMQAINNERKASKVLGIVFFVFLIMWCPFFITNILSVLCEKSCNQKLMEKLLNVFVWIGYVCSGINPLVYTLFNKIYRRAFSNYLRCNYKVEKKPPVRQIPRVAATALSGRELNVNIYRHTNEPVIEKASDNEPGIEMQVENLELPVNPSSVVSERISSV

Homo sapiens = species: Homo sapiens; test: Selectivity ratio of EC50 for human 5-HT2B receptor to EC50 for human 5HT2C receptor
[4] = molecular target: 5-hydroxytryptamine receptor 2A (Homo sapiens, UniProt P28223); test: Agonist activity at human 5-HT2A receptor expressed in HEK293 cells assessed as calcium flux at 10 uM by FLIPR assay; type: functional, cell-based
Summary of the method: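 Flp-In-293 cells stably expressing human 5-HT2A, 5-HT2B or 5-HT2C-INI, grown in DMEM with 10% dialyzed FBS, then plated for 24 h in 1% dialyzed FBS. Cells were loaded 1 h at 37 °C with calcium dye in Hepes-buffered HBSS, pH 7.40, containing 2.5 mM probenecid. FLIPR read 10 s baseline, then 120 s after drug addition.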

[5] = molecular target: T3, 5-hydroxytryptamine receptor 2C (Homo sapiens, UniProt P28335); test: Agonist activity at human 5-HT2C receptor expressed in HEK293 cells assessed as calcium flux by FLIPR assay; type: functional, cell-based
T3 sequence (P28335 whole entry): T2 sequence (whole entry)

T1 sequence (P41595 whole entry): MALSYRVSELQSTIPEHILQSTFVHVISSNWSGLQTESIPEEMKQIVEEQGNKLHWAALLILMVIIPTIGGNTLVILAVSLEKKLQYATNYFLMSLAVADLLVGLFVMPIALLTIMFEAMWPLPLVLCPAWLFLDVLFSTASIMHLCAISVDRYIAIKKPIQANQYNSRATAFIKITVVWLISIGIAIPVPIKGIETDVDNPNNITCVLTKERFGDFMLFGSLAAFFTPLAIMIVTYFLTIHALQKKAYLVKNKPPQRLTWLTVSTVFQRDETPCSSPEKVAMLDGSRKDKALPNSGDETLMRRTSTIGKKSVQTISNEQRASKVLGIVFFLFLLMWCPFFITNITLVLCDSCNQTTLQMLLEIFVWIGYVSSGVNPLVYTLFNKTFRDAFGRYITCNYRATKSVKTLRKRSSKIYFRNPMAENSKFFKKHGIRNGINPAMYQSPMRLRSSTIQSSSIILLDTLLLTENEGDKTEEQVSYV
Chain of 5-hydroxytryptamine receptor 2A (P28223 whole entry): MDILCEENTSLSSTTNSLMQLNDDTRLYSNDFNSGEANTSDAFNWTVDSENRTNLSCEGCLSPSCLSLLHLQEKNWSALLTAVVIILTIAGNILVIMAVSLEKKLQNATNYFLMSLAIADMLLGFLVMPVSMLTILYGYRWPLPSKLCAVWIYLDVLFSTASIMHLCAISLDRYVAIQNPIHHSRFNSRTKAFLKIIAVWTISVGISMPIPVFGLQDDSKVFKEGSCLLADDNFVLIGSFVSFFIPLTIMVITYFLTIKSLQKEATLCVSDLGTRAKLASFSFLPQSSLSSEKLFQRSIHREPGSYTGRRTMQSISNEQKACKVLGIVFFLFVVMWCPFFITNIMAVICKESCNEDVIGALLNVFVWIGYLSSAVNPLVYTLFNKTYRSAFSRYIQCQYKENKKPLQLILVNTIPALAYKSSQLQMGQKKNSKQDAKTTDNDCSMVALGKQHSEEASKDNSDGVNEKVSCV

`CCCOc1ccc(Cl)cc1[C@H]1C[C@@H]1CN` was tested, and the EC50 [1] was 3440 nM, the Emax [2] was 25% and the Emax [3] was 72%. For the same compound, the Ratio EC50 (Homo sapiens) was 33, the Activity [4] was “inactive” and the EC50 [5] was 103 nM.
